Test results reported in ChEMBL document CHEMBL1140587, “Investigation of the terminal P4 domain in a series of D-phenylglycinamide-based factor Xa inhibitors” (Bioorg Med Chem Lett, 2007).

Key:
[1] = target: Coagulation factor X (Homo sapiens) (UniProt P00742); test: Binding affinity to human factor10a
Plasma = test: Anticoagulant activity in human plasma assessed as concentration required to double prothrombin time; format: functional
[2] = AUC(0 to 7 hrs) in rat plasma at 20 mg/kg, po; format: ADME, organism-based; design: time < 7 hr, dose 20 mg/kg, route oral
In short: (§1)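 Fasted Fisher rats (n = 3) got one 20 mpk oral gavage, suspended in acacia or CMC/Tween 80. Citrated blood was taken at set times and spun to plasma. Drug level was read as anti-Xa equivalents: plasma at 37 °C for 15 min, S-2222 substrate, human fXa 0.4 U/ml, 405 nm kinetic over 10 min. Values came from triplicate spiked-plasma standards by four-parameter logistic fit; AUC by area algorithm.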

[3] = Cmax in rat plasma at 20 mg/kg, po; format: ADME, organism-based; design: dose 20 mg/kg, route oral; in short: as §1

Chain of Coagulation factor X (Homo sapiens) (P00742 41-179 limits assumed): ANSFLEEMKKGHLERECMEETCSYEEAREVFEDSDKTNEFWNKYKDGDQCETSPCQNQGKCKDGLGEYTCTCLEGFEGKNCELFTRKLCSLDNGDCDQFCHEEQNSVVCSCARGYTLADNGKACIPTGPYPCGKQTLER
Chain of Coagulation factor X (Homo sapiens) (P00742 235-488 limits assumed): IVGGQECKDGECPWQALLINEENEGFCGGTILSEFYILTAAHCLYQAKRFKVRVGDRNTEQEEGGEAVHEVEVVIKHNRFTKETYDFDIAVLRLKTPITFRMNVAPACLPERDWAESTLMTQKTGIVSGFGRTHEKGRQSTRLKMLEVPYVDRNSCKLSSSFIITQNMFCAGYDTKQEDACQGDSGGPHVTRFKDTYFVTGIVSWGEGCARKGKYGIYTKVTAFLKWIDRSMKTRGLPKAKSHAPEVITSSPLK

SMILES | Kapp [1] | AUC(0-t) at 7 h [2] | Cmax [3] | Activity (Plasma)
CC(C)NCC1CCN(C(=O)[C@H](NC(=O)c2ccc3cc[nH]c3c2)c2ccccc2)CC1 | 7.8 10^6L/mol |  |  | 
CCN(CC)CC1CCN(C(=O)[C@H](NC(=O)c2ccc3cc[nH]c3c2)c2ccccc2)CC1 | 28 10^6L/mol |  |  | 2.3 µM
O=C(N[C@@H](C(=O)N1CCC(CN2CC[C@@H](O)C2)CC1)c1ccccc1)c1ccc2cc[nH]c2c1 | 4 10^6L/mol |  |  | 
Cc1c[nH]c2cc(C(=O)N[C@@H](C(=O)N3CCC(CN4CCCCC4)CC3)c3ccccc3)ccc12 | 110 10^6L/mol | 14 µg·h/mL | 2.4 µM | 1.5 µM
O=C(N[C@@H](C(=O)N1CCC(CN2CCNCC2)CC1)c1ccccc1)c1ccc2cc[nH]c2c1 | 3.9 10^6L/mol |  |  | 
O=C(N[C@@H](C(=O)N1CCC(CN2CCCCC2)CC1)c1ccccc1)c1ccc2cc[nH]c2c1 | 48 10^6L/mol | 23 µg·h/mL | 4.7 µM | 1.2 µM
O=C(N[C@@H](C(=O)N1CCC(CN2CCC(O)C2)CC1)c1ccccc1)c1ccc2cc[nH]c2c1 (stereo not given in full) | 5 10^6L/mol |  |  | 

Second part, led by results:

Kapp [1] | AUC(0-t) at 7 h [2] | Cmax [3] | SMILES | Activity (Plasma)
9.7 10^6L/mol |  |  | O=C(N[C@@H](C(=O)N1CCC(CN2CCC[C@H]2CO)CC1)c1ccccc1)c1ccc2cc[nH]c2c1 | 
18 10^6L/mol |  |  | O=C(N[C@@H](C(=O)N1CCC(CN2CCC[C@@H]2CO)CC1)c1ccccc1)c1ccc2cc[nH]c2c1 | 2.2 µM
0.7 10^6L/mol |  |  | O=C(N[C@@H](C(=O)N1CCC(CN2CCC(CO)CC2)CC1)c1ccccc1)c1ccc2cc[nH]c2c1 | 
10 10^6L/mol |  |  | O=C(N[C@@H](C(=O)N1CCC(CN2CCC(O)CC2)CC1)c1ccccc1)c1ccc2cc[nH]c2c1 | 
24 10^6L/mol |  |  | O=C(N[C@@H](C(=O)N1CCC(CN2CCCC2)CC1)c1ccccc1)c1ccc2cc[nH]c2c1 | 2.2 µM
1.5 10^6L/mol |  |  | CN1CCN(CC2CCN(C(=O)[C@H](NC(=O)c3ccc4cc[nH]c4c3)c3ccccc3)CC2)CC1 | 
710 10^6L/mol | 10 µg·h/mL | 1.7 µM | O=C(N[C@@H](C(=O)N1CCC(CN2CCCCC2)CC1)c1ccccc1)c1ccc2c(Cl)c[nH]c2c1 | 1.1 µM
450 10^6L/mol | 19 µg·h/mL | 4 µM | CN1CCC(C2CCN(C(=O)[C@H](NC(=O)c3ccc4cc[nH]c4c3)c3ccccc3)CC2)CC1 | 1.5 µM
